Data on 16 compounds can be found in BindingDB's records for doi:10.1021/jm980722p (Merck Research Laboratories, 1999).

Sequence of Integrin alpha-IIb/beta-3 (P05106 27-788 limits assumed): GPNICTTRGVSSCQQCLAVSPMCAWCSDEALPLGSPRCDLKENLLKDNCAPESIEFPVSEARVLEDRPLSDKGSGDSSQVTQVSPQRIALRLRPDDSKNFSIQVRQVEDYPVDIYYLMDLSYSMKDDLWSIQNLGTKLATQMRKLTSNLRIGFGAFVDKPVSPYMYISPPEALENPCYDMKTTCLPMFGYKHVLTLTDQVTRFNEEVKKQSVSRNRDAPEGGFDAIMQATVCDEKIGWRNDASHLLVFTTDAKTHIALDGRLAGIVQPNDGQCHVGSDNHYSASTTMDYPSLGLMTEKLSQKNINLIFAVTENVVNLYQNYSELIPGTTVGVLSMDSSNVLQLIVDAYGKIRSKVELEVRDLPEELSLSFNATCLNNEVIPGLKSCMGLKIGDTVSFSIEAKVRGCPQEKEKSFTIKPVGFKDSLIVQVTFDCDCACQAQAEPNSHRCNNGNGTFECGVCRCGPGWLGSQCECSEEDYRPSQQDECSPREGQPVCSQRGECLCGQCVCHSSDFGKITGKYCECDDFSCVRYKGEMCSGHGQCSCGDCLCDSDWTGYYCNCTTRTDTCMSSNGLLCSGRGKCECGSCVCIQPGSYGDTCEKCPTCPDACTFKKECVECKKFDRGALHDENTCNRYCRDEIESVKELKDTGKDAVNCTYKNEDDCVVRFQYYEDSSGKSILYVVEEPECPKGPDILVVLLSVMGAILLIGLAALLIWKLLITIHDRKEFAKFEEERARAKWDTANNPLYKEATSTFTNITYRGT
Sequence of Integrin alpha-IIb/beta-3 (P08514 32-887 limits assumed): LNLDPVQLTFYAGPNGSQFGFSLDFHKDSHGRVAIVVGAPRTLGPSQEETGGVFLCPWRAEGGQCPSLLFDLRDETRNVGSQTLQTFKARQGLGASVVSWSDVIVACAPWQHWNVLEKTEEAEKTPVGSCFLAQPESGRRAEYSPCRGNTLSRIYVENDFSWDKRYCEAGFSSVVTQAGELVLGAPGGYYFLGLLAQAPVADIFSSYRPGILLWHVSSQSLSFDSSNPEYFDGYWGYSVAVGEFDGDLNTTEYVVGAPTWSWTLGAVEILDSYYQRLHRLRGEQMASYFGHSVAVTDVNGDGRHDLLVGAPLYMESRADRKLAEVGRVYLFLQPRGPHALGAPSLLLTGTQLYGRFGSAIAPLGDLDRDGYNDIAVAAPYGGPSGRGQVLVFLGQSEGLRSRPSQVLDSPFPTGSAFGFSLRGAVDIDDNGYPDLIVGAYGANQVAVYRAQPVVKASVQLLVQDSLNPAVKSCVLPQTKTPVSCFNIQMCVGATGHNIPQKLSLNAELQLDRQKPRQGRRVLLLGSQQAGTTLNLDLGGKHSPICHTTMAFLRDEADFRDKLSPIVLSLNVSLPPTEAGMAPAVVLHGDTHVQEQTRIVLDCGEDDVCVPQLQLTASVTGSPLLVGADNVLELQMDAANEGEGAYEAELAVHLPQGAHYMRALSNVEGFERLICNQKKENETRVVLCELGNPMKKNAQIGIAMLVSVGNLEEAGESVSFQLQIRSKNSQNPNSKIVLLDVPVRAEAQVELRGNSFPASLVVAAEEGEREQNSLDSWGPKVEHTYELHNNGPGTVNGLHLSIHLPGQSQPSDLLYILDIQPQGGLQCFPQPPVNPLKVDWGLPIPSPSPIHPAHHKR
Sequence of Integrin alpha-IIb/beta-3 (P08514 891-1039 limits assumed): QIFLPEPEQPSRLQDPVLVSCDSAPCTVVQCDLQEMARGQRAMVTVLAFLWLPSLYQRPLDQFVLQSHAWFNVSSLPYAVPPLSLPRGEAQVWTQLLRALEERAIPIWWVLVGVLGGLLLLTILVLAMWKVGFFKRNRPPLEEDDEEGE

For the experiment, the target named is Integrin alpha-IIb/beta-3 (Homo sapiens, UniProt P08514+P05106). Briefly: The compound was tested in vitro for the inhibition of aggregation of human gel-filtered platelets(GFP). The method, boiled down:
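Human gel-filtered platelets at 2 × 10⁸/mL were mixed with 0.1 mg/mL human fibrinogen, 1 mM CaCl₂ and the test compound, then challenged with ADP. Aggregation was read by light transmittance at 37 °C against control samples.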
For the compound `CS(=O)(=O)N[C@@H](CNC(=O)c1cc2cc(CCC3CCNCC3)sc2s1)C(=O)O` [(S)-2-Methanesulfonylamino-3-{[5-(2-piperidin-4-yl-ethyl)-thieno[2,3-b]thiophene-2-carbonyl]-amino}-propionic acid], the IC50 (in general, the concentration that gives 50% inhibition) was found to be 15 nM. Under `O=C(O)CCNC(=O)c1cc2sc(CCC3CCNCC3)cc2s1` [3-{[5-(2-Piperidin-4-yl-ethyl)-thieno[3,2-b]thiophene-2-carbonyl]-amino}-propionic acid] stands 500 nM. Compound `O=C(NC[C@@H](NS(=O)(=O)c1ccccc1)C(=O)O)c1cc2cc(CCC3CCNCC3)sc2s1` displayed an IC50 of 36 nM.

With `O=C(NC[C@H](NS(=O)(=O)c1cccs1)C(=O)O)c1cc2sc(CCC3CCNCC3)cc2s1` [(S)-3-{[5-(2-Piperidin-4-yl-ethyl)-thieno[3,2-b]thiophene-2-carbonyl]-amino}-2-(thiophene-2-sulfonylamino)-propionic acid], the IC50 stood at 13 nM. In turn, `O=C(NC[C@@H](NS(=O)(=O)c1cccnc1)C(=O)O)c1cc2cc(CCC3CCNCC3)sc2s1` gave an IC50 of 19 nM.

`CCCCS(=O)(=O)N[C@@H](CNC(=O)c1cc2cc(CCC3CCNCC3)sc2s1)C(=O)O` [(S)-2-(Butane-1-sulfonylamino)-3-{[5-(2-piperidin-4-yl-ethyl)-thieno[2,3-b]thiophene-2-carbonyl]-amino}-propionic acid] registered an IC50 of 32 nM. Compared with the last compound, the IC50 is about 1.7-fold higher.

`CCOCCS(=O)(=O)N[C@@H](CNC(=O)c1cc2cc(CCC3CCNCC3)sc2s1)C(=O)O` [(S)-2-(2-Ethoxy-ethanesulfonylamino)-3-{[5-(2-piperidin-4-yl-ethyl)-thieno[2,3-b]thiophene-2-carbonyl]-amino}-propionic acid] gave an IC50 of 7 nM. `O=C(O)CCNC(=O)c1cc2cc(CCC3CCNCC3)sc2s1` [3-{[5-(2-Piperidin-4-yl-ethyl)-thieno[2,3-b]thiophene-2-carbonyl]-amino}-propionic acid] had an IC50 of 410 nM. The figure for `CS(=O)(=O)N[C@@H](CNC(=O)c1cc2sc(CCC3CCNCC3)cc2s1)C(=O)O` [(S)-2-Methanesulfonylamino-3-{[5-(2-piperidin-4-yl-ethyl)-thieno[3,2-b]thiophene-2-carbonyl]-amino}-propionic acid] is 14 nM. In turn, `O=C(NC[C@H](NS(=O)(=O)c1cccnc1)C(=O)O)c1cc2sc(CCC3CCNCC3)cc2s1` [(S)-3-{[5-(2-Piperidin-4-yl-ethyl)-thieno[3,2-b]thiophene-2-carbonyl]-amino}-2-(pyridine-3-sulfonylamino)-propionic acid] yielded an IC50 of 15 nM.

Regarding `CCCCS(=O)(=O)N[C@@H](CNC(=O)c1cc2sc(CCC3CCNCC3)cc2s1)C(=O)O` [(S)-2-(Butane-1-sulfonylamino)-3-{[5-(2-piperidin-4-yl-ethyl)-thieno[3,2-b]thiophene-2-carbonyl]-amino}-propionic acid], the IC50 worked out at 10 nM. Under `O=C(NC[C@H](NS(=O)(=O)c1cccnc1)C(=O)O)c1cc2cc(CCCC3CCNCC3)sc2s1` [(S)-3-{[5-(3-Piperidin-4-yl-propyl)-thieno[2,3-b]thiophene-2-carbonyl]-amino}-2-(pyridine-3-sulfonylamino)-propionic acid] stands 23 nM; under `CCOCCS(=O)(=O)N[C@@H](CNC(=O)c1cc2sc(CCC3CCNCC3)cc2s1)C(=O)O` [(S)-2-(2-Ethoxy-ethanesulfonylamino)-3-{[5-(2-piperidin-4-yl-ethyl)-thieno[3,2-b]thiophene-2-carbonyl]-amino}-propionic acid], 10 nM. Under `O=C(NC[C@H](NS(=O)(=O)c1cccs1)C(=O)O)c1cc2cc(CCC3CCNCC3)sc2s1` [(S)-3-{[5-(2-Piperidin-4-yl-ethyl)-thieno[2,3-b]thiophene-2-carbonyl]-amino}-2-(thiophene-2-sulfonylamino)-propionic acid] stands 9 nM; under `O=C(NC[C@H](NS(=O)(=O)c1ccc(Cl)cc1)C(=O)O)c1cc2cc(CCC3CCNCC3)sc2s1` [(S)-2-(4-Chloro-benzenesulfonylamino)-3-{[5-(2-piperidin-4-yl-ethyl)-thieno[2,3-b]thiophene-2-carbonyl]-amino}-propionic acid], 11 nM. Under `O=C(NC[C@H](NS(=O)(=O)c1cccnc1)C(=O)O)c1cc2cc(C3CCNCC3)sc2s1` [(S)-3-[(5-Piperidin-4-yl-thieno[2,3-b]thiophene-2-carbonyl)-amino]-2-(pyridine-3-sulfonylamino)-propionic acid] stands 21 nM.
